Assay [1] concerns 60 antibiotic-resistant Escherichia coli strains. In kind it is cell-based.
In another assay the test system is E. coli mutant strains. The assay can be described thus: Relative MIC measurement of mutant and evolved strains. In kind it is cell-based, Escherichia coli.
The next assay relates to CAP18-resistant bacteria. The assay can be described thus: Susceptibility of CAP18-resistant evolved bacteria to antibiotics. It counts as cell-based. As to conditions: preliminary results.
The subject of assay [2] is antibiotic-resistant E. coli strains. The assay can be described thus: Membrane integrity measurement. It counts as cell-based, Escherichia coli. As to conditions: sensitive strains could not grow on medium with 6% bile acid. In a few lines:
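Bile acid sensitivity came from the high-throughput screen in MS medium. About 103 bacteria/ml were pin-inoculated and grown 24 h at 30°C, 300 rpm, with OD600 read once. Resistant strains ran in 4 replicates and wild-type in 12 on the same plate, and growth arrest was scored per well. Strains unable to grow with 6% bile acid were grouped as sensitive.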

Assay [3] relates to E. coli K12 wild-type and antibiotic-resistant strains. Description: Antibiotic-PGLA combination screen. It counts as cell-based, Escherichia coli. As to conditions: Loewe additivity, EC90%. Put shortly: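 E. coli K12 BW25113 wild-type and 21 strains adapted to one of 10 antibiotics were tested. Single agents ran as 1.6-fold 8-step dilutions spanning 10.5x below to 2.6x above each strain's MIC, plus dilution series at 7 antibiotic:peptide ratios (7:1 to 1:7). Wells received 5×10^4 cells from overnight culture, then 24 h at 30°C, 300 rpm, OD600. Expected (Loewe) and measured EC90% gave CIr per ratio; CI is the mean of the 7 CIr values.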

Assay [4] deals with antibiotic-resistant bacteria. Description: Antibiotic MIC in the presence of subinhibitory PGLA. It counts as cell-based, Escherichia coli. Conditions: tetracycline (TET) resistant strain; ½ MIC PGLA (MIC against the wild-type). In a few lines: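 Each level was tested alone and alongside MIC determination of the antibiotic the strain was adapted to. Growth with peptide alone was scored as growth rate.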

The next assay deals with wild-type E. coli. The assay can be described thus: Experimental evolution of resistance followed by MIC measurement. It counts as cell-based, Escherichia coli.

Take cecropin P1 [CP1]: the “collateral sensitivity of antibiotic-resistant strains towards the peptide” value in assay [1] (60 laboratory-evolved antibiotic-resistant E. coli strains) is on record as “rarely show collateral sensitivity”.

With `O=C1CN(/N=C/c2ccc([N+](=O)[O-])o2)C(=O)N1` [nitrofurantoin], in the assay on E. coli mutant strains (ompC mutation inserted into wild-type E. coli), the “effect of ompC loss-of function mutation on susceptibility” value is on record as “conferred resistance”.

Take “bactenecin 5 (RFRPPIRRPPIRPPFYPPFRPPIRPPIFPPIRPPFRPPLGPFP; Bactenecin-5; UniProt P19660 131-173, looked up) [BAC5]”: the “interaction of tobramycin-resistant strains with the peptide” value in assay [1] (tobramycin-resistant E. coli strains) is “cross-resistance rather than collateral sensitivity”.

For “rabbit 18-kDa cationic antimicrobial protein [CAP18]”, the “consequence of evolving resistance to the peptide” value in the assay with CAP18-resistant bacteria is “collateral sensitivity to several conventional antibiotics”.

Take bile acid: the “percentage of antibiotic-resistant strains more susceptible than the wild-type” value in assay [2] is 75%.

In the case of Peptide Glycine-Leucine Amide [PGLA], the “interaction of PGLA with tetracycline (TET), wild-type strain” value in assay [3] (E. coli K12 wild-type, 0.86<CI<1.14 no interaction) is “no interaction”. In assay [3] (TET3, CI≤0.86 synergism), the “interaction of PGLA with tetracycline (TET), tetracycline-resistant strain TET3” value was “strong synergism”. The “growth rate reduction by the peptide applied alone” value in assay [4] was 40%. Besides, the “evolution of resistance to the peptide” value in the assay with wild-type E. coli (laboratory evolution, 160 generations) is listed as “marginal”. In the assay on wild-type E. coli (laboratory-evolved lines), the “cross-resistance between PGLA and ciprofloxacin or tetracycline in evolved lines” value was “no substantial cross-resistance”. Further, the “susceptibility of the marR single point mutant (marR*)” value in the assay with E. coli mutant strains (marR mutation in E. coli BW25113 or E. coli ATCC 25922) is “collateral sensitivity”.

These data come from PMC6544545 (Nature microbiology, 2018).
